Measured values as given in ChEMBL document CHEMBL1154352, “Toll-like receptor 7 selective synthetic oligoribonucleotide agonists: synthesis and structure-activity relationship studies” (J Med Chem, 2009).
Activity calls are given as the source filed them. No cut-off for these calls is given here.

Columns and labels:
[1] = system: PBMC; experiment: Immunomodulatory activity in human PBMC assessed as induction of IL1-beta at 50 ug/ml after 24 hrs; format: functional, cell-based
Method in brief: (§1)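 Human PBMCs plated at 5 × 10^6 cells/mL; compounds dissolved in PBS added at various concentrations, 37 °C for 24 h. Supernatant cytokines/chemokines quantified with human Luminex multiplex kit.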

[2] = system: PBMC; experiment: Immunomodulatory activity in human PBMC assessed as induction of TNFalpha at 50 ug/ml after 24 hrs; format: functional, cell-based; method in brief: as §1
[3] = molecular target: T1, Toll-like receptor 8 (Homo sapiens) (UniProt Q9NR97); experiment: Activation of human TLR8 expressed in HEK293XL assessed as fold induction of NF-kappaB activity at 50 ug/ml after 18 hrs by reporter gene assay relative to control
T1 sequence (whole entry): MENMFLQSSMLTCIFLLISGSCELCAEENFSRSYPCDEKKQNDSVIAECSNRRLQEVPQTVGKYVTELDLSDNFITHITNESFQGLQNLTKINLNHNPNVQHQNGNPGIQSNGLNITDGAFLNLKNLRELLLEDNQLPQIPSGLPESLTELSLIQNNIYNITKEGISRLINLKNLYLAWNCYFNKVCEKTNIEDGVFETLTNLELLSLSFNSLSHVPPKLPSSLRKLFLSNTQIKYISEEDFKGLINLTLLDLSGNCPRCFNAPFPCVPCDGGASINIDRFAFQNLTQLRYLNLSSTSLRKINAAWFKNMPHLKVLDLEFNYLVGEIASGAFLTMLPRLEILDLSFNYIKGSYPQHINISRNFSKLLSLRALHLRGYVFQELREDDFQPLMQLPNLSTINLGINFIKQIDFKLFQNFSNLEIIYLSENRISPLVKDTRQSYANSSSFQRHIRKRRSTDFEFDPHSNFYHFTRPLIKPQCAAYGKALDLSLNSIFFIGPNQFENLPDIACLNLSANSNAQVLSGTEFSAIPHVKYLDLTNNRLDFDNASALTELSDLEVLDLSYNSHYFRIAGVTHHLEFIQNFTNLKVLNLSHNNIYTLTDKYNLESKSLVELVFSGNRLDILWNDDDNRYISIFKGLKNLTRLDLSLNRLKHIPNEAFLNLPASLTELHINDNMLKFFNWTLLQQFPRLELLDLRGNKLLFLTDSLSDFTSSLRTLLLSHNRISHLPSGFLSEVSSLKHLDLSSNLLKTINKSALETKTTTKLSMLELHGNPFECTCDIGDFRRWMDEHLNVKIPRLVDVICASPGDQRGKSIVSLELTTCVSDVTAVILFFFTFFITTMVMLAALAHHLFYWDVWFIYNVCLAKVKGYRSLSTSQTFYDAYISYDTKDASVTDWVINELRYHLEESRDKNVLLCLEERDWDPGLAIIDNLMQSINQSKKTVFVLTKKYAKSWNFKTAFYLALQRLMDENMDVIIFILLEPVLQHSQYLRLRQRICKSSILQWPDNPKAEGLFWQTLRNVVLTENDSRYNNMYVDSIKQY
Method in brief: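 HEK293 cells stably expressing human TLR7 or TLR8, transiently transfected with SEAP reporter plasmid; medium replaced, SIMRA compounds added, 18 h incubation. Supernatant SEAP measured by QuantiBlue; expressed as fold increase in NF-κB activity over PBS control. Tabulated data at 50 μg/mL, representative of three independent experiments.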

[4] = system: PBMC; experiment: Immunomodulatory activity in human PBMC assessed as induction of IL6 at 50 ug/ml after 24 hrs; format: functional, cell-based; method in brief: as §1
[5] = organism: Homo sapiens; experiment: Immunostimulatory activity in human pDC assessed as induction of IL6 at 100 ug/ml after 24 hrs; format: functional
Method in brief: (§2)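 Human pDCs plated at 1 × 10^6 cells/mL; compounds in PBS added, 37 °C for 24 h; supernatant cytokines/chemokines by human Luminex multiplex kit.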

[6] = system: PBMC; experiment: Immunomodulatory activity in human PBMC assessed as induction of IFNalpha at 50 ug/ml after 24 hrs; format: functional, cell-based; method in brief: as §1
[7] = organism: Homo sapiens; experiment: Immunostimulatory activity in human pDC assessed as induction of IFNalpha at 100 ug/ml after 24 hrs; format: functional; method in brief: as §2
[8] = organism: Homo sapiens; experiment: Immunostimulatory activity in human mDC assessed as induction of IP10 at 100 ug/ml after 24 hrs; format: functional
Method in brief: (§3)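 Human mDCs isolated from PBMCs by CD19+ B-cell depletion then BDCA1 positive selection; plated at 1 × 10^6 cells/mL, compounds in PBS, 37 °C for 24 h; supernatant cytokines by human Luminex multiplex. Representative of four independent experiments.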

[9] = system: PBMC; experiment: Immunomodulatory activity in human PBMC assessed as induction of IP10 at 50 ug/ml after 24 hrs; format: functional, cell-based; method in brief: as §1
[10] = Metabolic stability in human serum assessed as full length product remaining after 10 mins by HPLC; format: ADME, cell-free; details: read-out: Stability
Method in brief: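 About 0.5 A260 units compound in 1% human serum in PBS, 37 °C; aliquot taken at 10 min, analysed by anion-exchange HPLC for percent intact full-length product.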

[11] = organism: Homo sapiens; experiment: Immunostimulatory activity in human mDC assessed as induction of TNFalpha at 100 ug/ml after 24 hrs; format: functional; method in brief: as §3
[12] = system: Mus musculus; experiment: Immunomodulatory activity in C57BL/6 mouse assessed as induction of IL12 release at 25 mg/kg, sc after 2 hrs by ELISA; format: functional, organism-based; set-up: dose 25 mg/kg
Method in brief: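 Female C57BL/6 wild-type mice, 5–8 weeks old, n=3; compounds given subcutaneously at 10 or 25 mg/kg. Retro-orbital blood at 2 h; serum cytokines by mouse Luminex multiplex or IL-12 ELISA.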

[13] = molecular target: Toll-like receptor 3 (Homo sapiens) (UniProt O15455); experiment: Activation of human TLR3 expressed in HEK293 assessed as induction of NF-kappaB activity reporter gene assay; format: cell-based
Chain of Toll-like receptor 3 (Homo sapiens) (O15455 whole entry): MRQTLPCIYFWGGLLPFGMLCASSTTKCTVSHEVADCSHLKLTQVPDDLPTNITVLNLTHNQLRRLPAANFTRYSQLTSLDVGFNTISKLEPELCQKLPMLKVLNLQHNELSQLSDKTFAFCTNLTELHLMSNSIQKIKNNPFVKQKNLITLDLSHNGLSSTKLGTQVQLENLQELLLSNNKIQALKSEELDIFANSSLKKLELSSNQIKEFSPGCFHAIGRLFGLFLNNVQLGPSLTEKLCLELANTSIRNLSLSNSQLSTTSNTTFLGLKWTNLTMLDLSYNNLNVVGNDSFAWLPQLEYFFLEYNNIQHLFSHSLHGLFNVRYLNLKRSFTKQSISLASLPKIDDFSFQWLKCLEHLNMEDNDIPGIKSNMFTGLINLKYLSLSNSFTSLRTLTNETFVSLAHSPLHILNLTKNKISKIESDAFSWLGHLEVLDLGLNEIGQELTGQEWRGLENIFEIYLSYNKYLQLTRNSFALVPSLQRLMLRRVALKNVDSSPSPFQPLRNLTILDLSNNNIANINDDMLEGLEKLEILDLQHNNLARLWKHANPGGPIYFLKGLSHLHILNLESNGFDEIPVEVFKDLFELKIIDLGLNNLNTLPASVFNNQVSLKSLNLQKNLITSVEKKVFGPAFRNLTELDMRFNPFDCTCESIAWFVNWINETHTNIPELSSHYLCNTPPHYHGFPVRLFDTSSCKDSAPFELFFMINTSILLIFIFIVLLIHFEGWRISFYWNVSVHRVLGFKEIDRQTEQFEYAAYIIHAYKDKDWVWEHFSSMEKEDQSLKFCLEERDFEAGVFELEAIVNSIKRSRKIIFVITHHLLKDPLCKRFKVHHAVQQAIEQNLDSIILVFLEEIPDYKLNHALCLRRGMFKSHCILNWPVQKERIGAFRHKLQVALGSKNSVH

[14] = system: PBMC; experiment: Immunomodulatory activity in human PBMC assessed as induction of IL12 at 50 ug/ml after 24 hrs; format: functional, cell-based; method in brief: as §1
[15] = system: PBMC; experiment: Immunomodulatory activity in human PBMC assessed as induction of MIP1beta at 50 ug/ml after 24 hrs; format: functional, cell-based; method in brief: as §1
[16] = system: PBMC; experiment: Immunomodulatory activity in human PBMC assessed as induction of IFN-alpha at 100 ug/ml after 24 hrs
[17] = organism: Homo sapiens; experiment: Ratio of human TLR7 activity to human TLR8 activity
Method in brief: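 TLR7/TLR8 ratio computed from fold NF-κB (SEAP reporter) activation in HEK293 cells stably expressing human TLR7 versus TLR8, compounds at 50 μg/mL, 18 h exposure; representative of three independent experiments.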

[18] = organism: Homo sapiens; experiment: Immunostimulatory activity in human mDC assessed as induction of IL6 at 100 ug/ml after 24 hrs; format: functional; method in brief: as §3
[19] = organism: Homo sapiens; experiment: Immunostimulatory activity in human mDC assessed as induction of IFNalpha at 100 ug/ml after 24 hrs; format: functional; method in brief: as §3
[20] = organism: Homo sapiens; experiment: Immunostimulatory activity in human mDC assessed as induction of IL12 at 100 ug/ml after 24 hrs; format: functional; method in brief: as §3
[21] = system: PBMC; experiment: Immunomodulatory activity in human PBMC assessed as induction of MCP1 at 50 ug/ml after 24 hrs; format: functional, cell-based; method in brief: as §1
[22] = system: PBMC; experiment: Immunomodulatory activity in human PBMC assessed as induction of MIP1alpha at 50 ug/ml after 24 hrs; format: functional, cell-based; method in brief: as §1

SMILES: Nc1ccn([C@@H]2O[C@H](COP(=O)(S)O[C@H]3[C@@H](O)[C@H](n4cnc5c(N)ncnc54)O[C@@H]3CO)[C@@H](OP(=O)(S)OC[C@H]3O[C@@H](n4ccc(=O)[nH]c4=O)[C@H](O)[C@@H]3OP(=O)(S)OC[C@H]3O[C@@H](n4ccc(=O)[nH]c4=O)[C@H](O)[C@@H]3OP(=O)(S)OC[C@H]3O[C@@H](n4ccc5c(=O)[nH]c(N)nc54)[C@H](O)[C@@H]3OP(=O)(S)OC[C@H]3O[C@@H](n4cnc5c(N)ncnc54)[C@H](O)[C@@H]3OP(=O)(S)OC[C@H]3O[C@@H](n4ccc(N)nc4=O)[C@H](O)[C@@H]3OP(=O)(S)OC[C@H]3O[C@@H](n4ccc5c(=O)[nH]c(N)nc54)[C@H](O)[C@@H]3OP(=O)(S)OC[C@H]3O[C@@H](n4cnc5c(N)ncnc54)[C@H](O)[C@@H]3OP(=O)(S)OC[C@H]3O[C@@H](n4ccc(=O)[nH]c4=O)[C@H](O)[C@@H]3OP(=O)(S)OC[C@H]3O[C@@H](n4ccc(=O)[nH]c4=O)[C@H](O)[C@@H]3OP(=O)(S)OCC(O)COP(=O)(S)O[C@H]3[C@@H](O)[C@H](n4ccc(=O)[nH]c4=O)O[C@@H]3COP(=O)(S)O[C@H]3[C@@H](O)[C@H](n4ccc(=O)[nH]c4=O)O[C@@H]3COP(=O)(S)O[C@H]3[C@@H](O)[C@H](n4cnc5c(N)ncnc54)O[C@@H]3COP(=O)(S)O[C@H]3[C@@H](O)[C@H](n4ccc5c(=O)[nH]c(N)nc54)O[C@@H]3COP(=O)(S)O[C@H]3[C@@H](O)[C@H](n4ccc(N)nc4=O)O[C@@H]3COP(=O)(S)O[C@H]3[C@@H](O)[C@H](n4cnc5c(N)ncnc54)O[C@@H]3COP(=O)(S)O[C@H]3[C@@H](O)[C@H](n4ccc5c(=O)[nH]c(N)nc54)O[C@@H]3COP(=O)(S)O[C@H]3[C@@H](O)[C@H](n4ccc(=O)[nH]c4=O)O[C@@H]3COP(=O)(S)O[C@H]3[C@@H](O)[C@H](n4ccc(=O)[nH]c4=O)O[C@@H]3COP(=O)(S)O[C@H]3[C@@H](O)[C@H](n4ccc(N)nc4=O)O[C@@H]3COP(=O)(S)O[C@H]3[C@@H](O)[C@H](n4cnc5c(N)ncnc54)O[C@@H]3CO)[C@H]2O)c(=O)n1 (some centres undefined)
- Activity [1]: 218 pg/mL
- Activity [2]: 174 pg/mL
- fold change (FC) [3]: 2.1
- Activity [4]: 2380 pg/mL
- Activity [5]: Active
- Activity [6]: 106 pg/mL
- Activity [7]: Active
- Activity [8]: Active
- Activity [9]: 199 pg/mL
- remaining at 10 min [10]: 86%
- Activity [11]: Active
- Activity [12]: Active
- Activity [13]: inactive
- Activity [14]: 360 pg/mL
- Activity [15]: 7330 pg/mL
- IFN-alpha [16]: 233 pg/mL
- Ratio [17]: 7.9
- Activity [18]: Active
- Activity [19]: Active
- Activity [20]: Active
- Activity [21]: 49100 pg/mL
- Activity [22]: 3620 pg/mL

SMILES: Nc1ccn([C@@H]2O[C@H](COP(=O)(S)O[C@H]3[C@@H](O)[C@H](n4cnc5c(N)ncnc54)O[C@@H]3COP(=O)(S)O[C@H]3[C@@H](O)[C@H](n4ccc5c(=O)[nH]c(N)nc54)O[C@@H]3COP(=O)(S)O[C@H]3[C@@H](O)[C@H](n4ccc(=O)[nH]c4=O)O[C@@H]3COP(=O)(S)O[C@H]3[C@@H](O)[C@H](n4ccc5c(=O)[nH]c(N)nc54)O[C@@H]3COP(=O)(S)O[C@H]3[C@@H](O)[C@H](n4cnc5c(N)ncnc54)O[C@@H]3COP(=O)(S)O[C@H]3[C@@H](O)[C@H](n4cnc5c(N)ncnc54)O[C@@H]3CO)[C@@H](OP(=O)(S)OC[C@H]3O[C@@H](n4ccc5c(=O)[nH]c(N)nc54)[C@H](O)[C@@H]3OP(=O)(S)OC[C@H]3O[C@@H](n4ccc(N)nc4=O)[C@H](O)[C@@H]3OP(=O)(S)OC[C@H]3O[C@@H](n4ccc(=O)[nH]c4=O)[C@H](O)[C@@H]3OP(=O)(S)OC[C@H]3O[C@@H](n4ccc(=O)[nH]c4=O)[C@H](O)[C@@H]3OP(=O)(S)OCC(O)COP(=O)(S)O[C@H]3[C@@H](O)[C@H](n4ccc(=O)[nH]c4=O)O[C@@H]3COP(=O)(S)O[C@H]3[C@@H](O)[C@H](n4ccc(=O)[nH]c4=O)O[C@@H]3COP(=O)(S)O[C@H]3[C@@H](O)[C@H](n4ccc(N)nc4=O)O[C@@H]3COP(=O)(S)O[C@H]3[C@@H](O)[C@H](n4ccc5c(=O)[nH]c(N)nc54)O[C@@H]3COP(=O)(S)O[C@H]3[C@@H](O)[C@H](n4ccc(N)nc4=O)O[C@@H]3COP(=O)(S)O[C@H]3[C@@H](O)[C@H](n4cnc5c(N)ncnc54)O[C@@H]3COP(=O)(S)O[C@H]3[C@@H](O)[C@H](n4ccc5c(=O)[nH]c(N)nc54)O[C@@H]3COP(=O)(S)O[C@H]3[C@@H](O)[C@H](n4ccc(=O)[nH]c4=O)O[C@@H]3COP(=O)(S)O[C@H]3[C@@H](O)[C@H](n4ccc5c(=O)[nH]c(N)nc54)O[C@@H]3COP(=O)(S)O[C@H]3[C@@H](O)[C@H](n4cnc5c(N)ncnc54)O[C@@H]3COP(=O)(S)O[C@H]3[C@@H](O)[C@H](n4cnc5c(N)ncnc54)O[C@@H]3CO)[C@H]2O)c(=O)n1 (some centres undefined)
- Activity [1]: 105 pg/mL
- Activity [2]: 57 pg/mL
- fold change (FC) [3]: 0.7
- Activity [4]: 1300 pg/mL
- Activity [5]: Active
- Activity [6]: 209 pg/mL
- Activity [7]: Active
- Activity [8]: Active
- Activity [9]: 629 pg/mL
- remaining at 10 min [10]: 87%
- Activity [11]: Active
- Activity [12]: Active
- Activity [13]: inactive
- Activity [14]: 316 pg/mL
- Activity [15]: 6230 pg/mL
- IFN-alpha [16]: 204 pg/mL
- Ratio [17]: 32.3
- Activity [18]: Active
- Activity [19]: Active
- Activity [20]: Active
- Activity [21]: 51500 pg/mL
- Activity [22]: 2540 pg/mL
